# dFosB activator: activators of delta FosB homodimer, primary screen, biochemical, fluorescence polarization, TAMRA-CDK5 oligo, single point. Protein FosB (Mus musculus), P13346. AID 493131, 2011. activation, % at 25 µM. hit rate 0.99% among 340,000. purified delta FosB; percent of positive-control signal above neutral wells;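 active = mean activation above about 17%, with every replicate also reaching it, limit read from the data, passing the limit was not always enough; inconclusive = only one of the two conditions met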
# SR-BI HDL uptake: inhibitors of SR-BI mediated HDL lipid uptake, primary screen, ldlA[mSR-BI] cells, fluorescence, single point | ldlA[mSR-BI] CHO cells, DiI-HDL uptake fluorescence, 3 h | inhibition, % at 12.5 µM | hit rate 0.96% among 320,000 | AID 488896, 2010;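 active = mean replicate inhibition of at least 70% and a set share of replicates each scoring 70 or more; inconclusive = meets just one of the two criteria; inactive = fails both criteria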
# SR-BI DiI-HDL act: activators of SR-BI mediated DiI-HDL uptake, primary screen, ldlA[mSR-BI] CHO cells, DiI fluorescence | AID 504775, 2011 | hit rate 0.096% among 320,000 | 3 h; 100 = double the neutral-control signal | activation, % at 12.5 µM;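 active = mean replicate activation of at least 60% and every replicate at or above 60%; inconclusive = mean or all-replicate condition met, but not both; inactive = mean below 60% and not all replicates reaching 60%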
#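 Material: SR-BI-overexpressing, LDLR-lacking CHO cells | Dosing: Single compound concentration, delivered by pin transfer | Probe or stimulus: Labelled HDL, 10 µg/mL | Signal: Bottom-read cell fluorescence after medium removal, ex 550/em 595 nm | Schedule: 3 h, 37 °C | Evaluation: HDL uptake via cellular fluorescence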
# S100A4 inh HTS: inhibitors of S100A4-myosin IIA peptide binding, primary screen, biochemical, fluorescence polarization, TAMRA-MyoIIA peptide; AID 652163, 2013; inhibition, % at 10.7 µM; hit rate 0.14% among 360,000; Protein S100-A4 (Homo sapiens), P26447;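 active = mean inhibition of at least 70% across replicates, with every replicate also reaching that level; inconclusive = mean inhibition reaches 70% but some replicates fall short; inactive = mean inhibition below 70%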
#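 incubation = readout 5 min after mixing, signal stable up to 60 min | system = S100A4 monomer protein | buffer or medium = HEPES pH 7.2 with CaCl2, KCl, NaCl, DTT, Triton | benchmarks = neutral control DMSO, positive control TFP | also added = fluorescent myosin IIA peptide, 5 nM | compound dosing = one concentration per compound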
# RAD54 branch: inhibitors of human RAD54 branch migration, primary screen, biochemical, fluorescence, single point; RAD54 Holliday junction branch migration, FAM/BHQ fluorescence; inhibition, % at 10.4 µM; hit rate 0.14% among 360,000;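 active = mean normalized replicate activity at least 40 and at least half of replicates scoring 40 or more; inconclusive = only one of the two criteria met; inactive = mean below 40 and under half of replicates reaching 40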;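 also: inhibitors cause a drop in the FAM fluorescence signal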
# Target sequence (Q92698 whole entry, looked up): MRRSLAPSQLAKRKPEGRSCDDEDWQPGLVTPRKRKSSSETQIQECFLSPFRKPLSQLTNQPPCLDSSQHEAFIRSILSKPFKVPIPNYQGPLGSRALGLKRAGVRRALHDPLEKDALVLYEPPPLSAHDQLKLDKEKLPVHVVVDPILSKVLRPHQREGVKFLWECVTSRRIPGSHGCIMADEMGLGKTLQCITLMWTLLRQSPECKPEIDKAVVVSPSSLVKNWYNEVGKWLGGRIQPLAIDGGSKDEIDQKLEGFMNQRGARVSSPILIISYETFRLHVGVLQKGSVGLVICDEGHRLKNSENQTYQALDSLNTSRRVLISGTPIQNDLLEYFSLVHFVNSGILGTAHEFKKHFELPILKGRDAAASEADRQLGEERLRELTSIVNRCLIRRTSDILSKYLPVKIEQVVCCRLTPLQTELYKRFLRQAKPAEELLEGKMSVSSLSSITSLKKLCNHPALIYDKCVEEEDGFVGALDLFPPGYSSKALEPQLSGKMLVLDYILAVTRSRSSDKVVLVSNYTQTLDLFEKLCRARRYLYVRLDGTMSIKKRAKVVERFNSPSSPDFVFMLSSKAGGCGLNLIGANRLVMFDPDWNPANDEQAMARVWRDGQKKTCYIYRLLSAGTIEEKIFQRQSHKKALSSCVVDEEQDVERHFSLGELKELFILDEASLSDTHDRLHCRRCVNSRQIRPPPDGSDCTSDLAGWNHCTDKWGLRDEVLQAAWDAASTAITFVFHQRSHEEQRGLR
# PvdQ acylase: P. aeruginosa PvdQ acylase inhibitors, primary screen, biochemical, fluorescence, plate reader and imaging, single point; purified PvdQ acylase; inhibition, % at 10 µM; hit rate 0.063% among 340,000; AID 488965, 2010; in the data active = inhibition above about 30%, passing the limit was not always enough; inconclusive = no clear call, values can overlap the other calls
# DNA binding: DNA binding of candidate compounds, dose response, artefact control for RAD54 inhibitor project, biochemical, fluorescence polarization, cherry-pick. AC50, µM (titrated, usually from 35 µM). shares compounds with RAD54 branch. AID 651673, 2012. Acridine orange-DNA displacement, 20 min. hit rate 8% among 460;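 active = signal drop giving an AC50 within twice the top valid tested concentration of each sample, actives reach about 35 µM in these data; inactive = activity opposite to expected, plus the rest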;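 also: polarization loss reports compound binding to salmon sperm DNA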
# Hits are given with their value; – = inactive; ? = inconclusive; · = no result given. Most compounds without a hit are left out; they make up all but 1.6% or so of the library.
SMILES,dFosB activator,SR-BI HDL uptake,SR-BI DiI-HDL act,S100A4 inh HTS,RAD54 branch,PvdQ acylase,DNA binding
CN(C)CCNC(=O)c1cc2c(s1)-c1ccc(Cl)cc1SC2,–,–,–,–,57,–,–
CCS(=O)(=O)Nc1ccc2c(c1)C(=O)N(C)[C@@H]1CC[C@H](CC(=O)Nc3ccccc3)O[C@H]1CO2,·,·,·,–,–,·,·
CC1CCN(CCCNC(=O)c2cc3c(Cl)nc4ccccc4c3s2)CC1,–,–,–,–,89,–,–
COc1ccc(-c2cc(NC=O)c3ncc(-c4cccc(C(=O)NCCN(C)C)c4)n3c2)cc1,·,·,·,–,68.9,·,–
C[C@@H]1CN([C@@H](C)CO)S(=O)(=O)c2ccc(C#CC3CC3)cc2O[C@@H]1CN(C)Cc1cccnc1,·,·,·,–,–,·,·
CCCCN(CC)CCNC(=O)c1cc2c(=O)[nH]c3ccc(C)cc3c2s1,–,–,–,–,?,–,–
O=C(NC1CCCC1)C(c1cccs1)N(C(=O)c1ccco1)c1ccc2c(c1)OCO2 (stereo unspecified),–,–,–,·,–,–,·
COc1ccc(-n2nc(C(=O)NCC(=O)Nc3cc(OC)c(OC)c(OC)c3)c3ccccc3c2=O)cc1,–,·,·,–,–,–,·
CN1CCc2[nH]c3ccc(C(=O)NN)cc3c2C1,20.4,–,–,·,66.9,–,–
CN(C)CCNC(=O)c1cccc(-c2cnc3c(NC=O)cc(-c4cccc(F)c4)cn23)c1,·,·,·,–,?,·,–
COc1ccc(NC(=O)Nc2ccc3c(c2)CC(=O)N([C@@H](C)CO)C[C@@H](C)[C@@H](CN(C)C(=O)Nc2ccc(OC)cc2)O3)cc1,·,·,·,–,–,·,·
COc1ccc(-c2cc(NC=O)c3ncc(-c4cccc(OC)c4)n3c2)cc1,·,·,·,–,–,·,·
Cn1nc(-c2ccccc2)cc1NS(=O)(=O)c1ccc(C#N)cc1,–,–,–,–,?,–,–
O=C(N/N=C/c1cccnc1)c1cc(-c2ccc(Cl)cc2)nc2ccccc12,–,–,–,–,–,–,·
Cc1ccc(NC(=O)Cn2c(O)c(N=NC(=O)c3cc4ccccc4cc3O)c3ccccc32)cc1,–,–,–,·,–,–,·
Cc1ccc(S(=O)(=O)NCCCNS(=O)(=O)c2ccccc2[N+](=O)[O-])cc1,–,–,–,–,?,–,–
CCN1CCN(c2ccc(Nc3ccnc4ccccc34)cc2)CC1,36.3,–,–,–,78.2,–,–
Cn1c(NCCN2CCCC2)nc2cc(-c3ccsc3)sc2c1=O,·,·,·,–,58.1,·,–
CCOC(=O)c1cnc2ccc(OC)cc2c1Nc1ccc(N2CCN(C)CC2)cc1,35.9,–,–,–,71.8,–,–
C[C@@H]1CCCCO[C@H](CN(C)Cc2ccc(C(=O)O)cc2)[C@@H](C)CN([C@@H](C)CO)C(=O)c2cc(NC(=O)C3CCCCC3)ccc2O1,·,·,·,–,–,·,·
Cc1nc2ccccc2c2oc(C(=O)NCCN3CCN(C)CC3)cc12,–,–,–,–,?,–,–
O=C(Nc1ccc2c(c1)OCO2)c1cc(-c2ccncc2)nc2ccccc12,–,–,–,–,?,–,–
Cc1ccc(-c2nc(C(=O)NCCCN3CCOCC3)cc3c2[nH]c2ccccc23)cc1,–,–,–,–,–,–,·
c1ccc2c(c1)oc1c(Nc3ccc(CN4CCOCC4)cc3)ncnc12,–,–,–,·,54.1,–,–
CN1CCN(c2ccc(CNC(=O)C3Cc4c(-c5ccc(Cl)cc5)ccnc4O3)cc2)CC1 (stereo unspecified),·,·,·,–,?,·,–
SMILES,dFosB activator,SR-BI HDL uptake,SR-BI DiI-HDL act,S100A4 inh HTS,RAD54 branch,PvdQ acylase,DNA binding
CCN(CC)CCCNC(=O)c1cc2c(-c3ccc(Cl)cc3)nn(C)c2s1,–,–,–,–,?,–,–
CCOC(=O)c1cnc2c(C)cc(C)cc2c1NCCCN1CCOCC1,–,–,–,–,92.8,–,–
COc1cccc(C(=O)Nc2ccc3c(c2)C(=O)N(C)C[C@@H](OC)[C@H](C)CN[C@@H](C)CO3)c1,·,·,·,–,–,·,·
CC(=O)Nc1cc(-c2ccc(N3CCN(C)CC3)cc2)cn2c(-c3cccc(C(C)=O)c3)cnc12,·,·,·,–,79.4,·,–
CN1CCN(c2nc(-c3cccs3)nc3ccccc23)CC1,–,–,–,–,71.2,–,–
OCCN1CCN(c2ncnc3c2sc2nc(N4CCOCC4)c4c(c23)CCC4)CC1,20,–,–,–,53,–,–
CCOc1ccccc1CNC(=O)c1cc2oc3ccccc3c2n1C,–,–,–,·,–,–,·
Cc1ccc2nc3c(c(N)c2c1)CCN3c1ccccc1,–,–,–,·,52.6,–,–
O=C(N[C@H]1CC[C@@H](CCn2cc(-c3ccccn3)nn2)O[C@H]1CO)c1cccnc1,·,·,·,–,–,·,·
O=C(Nc1cccc(Cl)c1)c1cc(S(=O)(=O)N2CCOCC2)cs1,–,–,–,–,50.5,–,–
COc1ccccc1C1CCN(Cc2ccccc2)CC1,–,–,–,–,–,–,·
COc1ccc(Nc2c3ccccc3nc3ccccc23)cc1,60,–,–,–,101,–,27µM
C[C@H]1CN([C@@H](C)CO)S(=O)(=O)c2ccc(C#CCN(C)C)cc2O[C@@H]1CN(C)Cc1ccccc1F,·,·,·,–,–,·,·
COc1ccc(NC(=O)c2ccccc2NS(C)(=O)=O)cc1OC,–,–,–,–,–,–,·
CCOC(=O)Nc1c2ccccc2nc2ccccc12,–,–,–,–,57,–,–
CC(C)NC(=O)NCC[C@@H]1CC[C@H](NS(=O)(=O)c2ccccc2)[C@@H](CO)O1,·,·,·,–,·,·,·
CCCN(CCC)c1nc(-c2ccccn2)nc2ccccc12,–,–,–,–,89.6,–,–
COc1ccc(C)c2sc(N(CCN(C)C)C(=O)c3ccc4ccccc4c3)nc12,–,–,–,–,52,–,–
CN1CCN(c2nc(-c3ccncc3)nc3ccccc23)CC1,–,–,–,·,86.9,–,–
COc1cc(C(=O)N=c2sc3ccccc3n2C)cc(OC)c1OC,–,?,–,–,·,–,·
CCOC(=O)c1cnc2c(C)c(Cl)ccc2c1NCCCN1CCOCC1,–,–,–,–,60.0,–,–
